Data taken from ChEMBL document CHEMBL1126896, “Preparation and anti-HIV activity of O-acylated heparin and dermatan sulfate derivatives with low anticoagulant effect” (J Med Chem, 1993).

Columns and labels:
HuT78 = test: Giant-cell formation between persistently HIV-1 infected HUT-78 cells and uninfected MOLT-4 cells; format: functional, cell-based; details: hut78
In short: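 MOLT-4 cells were co-cultured with an equal number of HUT-78 cells persistently infected with HIV-1 IIIB or HIV-2 ROD, with varying compound concentrations. Syncytia were counted by flow cytofluorography after 24 h. EC50 is the concentration giving 50% protection against giant-cell formation.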

[1] = In vitro anticoagulant activity determined by clotting test of activated partial thromboplastin time (APTT) on a pool of human plasma; format: functional
In short: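 Activated partial thromboplastin time clotting test on pooled human plasma, run on an automatic coagulometer. Activities were calculated according to the European Pharmacopoeia.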

MT4 [2] = test: Effective concentration to achieve 50% protection of MT-4 cells against the cytopathic effect of HIV-1; format: functional, cell-based; details: mt4
MT4 [3] = test: Effective concentration to achieve 50% protection of MT-4 cells against the cytopathic effect of HIV-2; format: functional, cell-based; details: mt4
MT4 [4] = test: Selectivity index for CC50 (cytotoxic concentration based on the reduction of the viability of mock-infected MT-4 cells) to that of EC50 against HIV-1; format: functional
In short: (§1)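 MT-4 cells at 3 × 10^5 cells/mL were infected with HIV-1 IIIB or HIV-2 ROD at 100 CCID50/mL, or mock-infected, alongside serial compound dilutions. Viability was read by MTT after 5 days at 37 °C. CC50 comes from mock-infected cells and EC50 from protection against cytopathicity. Index = CC50/EC50.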

MT4 [5] = test: Selectivity index for CC50 (cytotoxic concentration based on reduction of viability of mock-infected MT-4 cells) to that of EC50 against HIV-2; format: functional; in short: as §1

SMILES	EC50 (HuT78) [µg/mL]	APTT [1] [IU mg-1]	EC50 (MT4 [2]) [µg/mL]	EC50 (MT4 [3]) [µg/mL]	Selectivity index (MT4 [4])	Selectivity index (MT4 [5])
CCCC(=O)OC/C(=C\C(=O)[O-])O[C@H]1O[C@H](COS(=O)(=O)[O-])[C@@H](O[C@@H]2O[C@@H](C(=O)[O-])[C@@H](O[C@H]3O[C@H](COS(=O)(=O)[O-])[C@@H](O[C@@H]4O[C@@H](C(=O)[O-])[C@@H](O[C@H]5O[C@H](CS(=O)(=O)[O-])[C@@H](O)[C@H](OC(=O)CCC)[C@H]5NS(=O)(=O)[O-])[C@H](OC(=O)CCC)[C@H]4OS(=O)(=O)[O-])[C@H](OC(=O)CCC)[C@H]3NS(=O)(=O)[O-])[C@H](OC(=O)CCC)[C@H]2OS(=O)(=O)[O-])[C@H](OC(=O)CCC)[C@H]1NS(=O)(=O)[O-].[Na+].[Na+].[Na+].[Na+].[Na+].[Na+].[Na+].[Na+].[Na+].[Na+].[Na+] (stereo in doubt; 4c)	57.5	2.7	5	0.01	80	40000
CCCC(=O)OC/C(=C\C(=O)[O-])O[C@H]1O[C@H](COS(=O)(=O)[O-])[C@@H](O[C@@H]2O[C@@H](C(=O)[O-])[C@@H](O[C@H]3O[C@H](COS(=O)(=O)[O-])[C@@H](O[C@@H]4O[C@@H](C(=O)[O-])[C@@H](O[C@H]5O[C@H](CS(=O)(=O)[O-])[C@@H](O)[C@H](OC(=O)CCC)[C@H]5NS(=O)(=O)[O-])[C@H](OC(=O)CCC)[C@H]4OS(=O)(=O)[O-])[C@H](OC(=O)CCC)[C@H]3NS(=O)(=O)[O-])[C@H](OC(=O)CCC)[C@H]2OS(=O)(=O)[O-])[C@H](OC(=O)CCC)[C@H]1NS(=O)(=O)[O-].[Na+].[Na+].[Na+].[Na+].[Na+].[Na+].[Na+].[Na+].[Na+].[Na+].[Na+] (stereo in doubt; 4d)	37.3	2.9	1.31	0.04	>382	>12500
CCCC(=O)OC/C(=C\C(=O)[O-])O[C@H]1O[C@H](COS(=O)(=O)[O-])[C@@H](O[C@@H]2O[C@@H](C(=O)[O-])[C@@H](O[C@H]3O[C@H](COS(=O)(=O)[O-])[C@@H](O[C@@H]4O[C@@H](C(=O)[O-])[C@@H](O[C@H]5O[C@H](CS(=O)(=O)[O-])[C@@H](O)[C@H](OC(=O)CCC)[C@H]5NS(=O)(=O)[O-])[C@H](OC(=O)CCC)[C@H]4OS(=O)(=O)[O-])[C@H](OC(=O)CCC)[C@H]3NS(=O)(=O)[O-])[C@H](OC(=O)CCC)[C@H]2OS(=O)(=O)[O-])[C@H](OC(=O)CCC)[C@H]1NS(=O)(=O)[O-].[Na+].[Na+].[Na+].[Na+].[Na+].[Na+].[Na+].[Na+].[Na+].[Na+].[Na+] (stereo in doubt; 4e)	43.7	4.5	0.95	0.07	>526	>7142
CCCC(=O)OC/C(=C\C(=O)[O-])O[C@H]1O[C@H](COS(=O)(=O)[O-])[C@@H](O[C@@H]2O[C@@H](C(=O)[O-])[C@@H](O[C@H]3O[C@H](COS(=O)(=O)[O-])[C@@H](O[C@@H]4O[C@@H](C(=O)[O-])[C@@H](O[C@H]5O[C@H](CS(=O)(=O)[O-])[C@@H](O)[C@H](OC(=O)CCC)[C@H]5NS(=O)(=O)[O-])[C@H](OC(=O)CCC)[C@H]4OS(=O)(=O)[O-])[C@H](OC(=O)CCC)[C@H]3NS(=O)(=O)[O-])[C@H](OC(=O)CCC)[C@H]2OS(=O)(=O)[O-])[C@H](OC(=O)CCC)[C@H]1NS(=O)(=O)[O-].[Na+].[Na+].[Na+].[Na+].[Na+].[Na+].[Na+].[Na+].[Na+].[Na+].[Na+] (stereo in doubt; 4f)	1.3	6.1	0.44	0.3	>1136	>1667
